Results published in ChEMBL document CHEMBL1649178, “Penetration of moxifloxacin into bone evaluated by Monte Carlo simulation” (Antimicrob Agents Chemother, 2009).
In brackets after ≈: the same amount, converted by molar mass.

Experiments:
[1] = fAUC/MIC in osteomyelitis patient serum at 400 mg, po administered for every 24 hrs at PKPD breakpoint at 1 mg/liter; assay type: functional
Method in brief: (§1)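 PKPD targets were derived by reverse engineering from success rates in clinical osteomyelitis studies, the expected AUCs at the doses used there, and published MIC distributions. Bone targets (total drug) use a ciprofloxacin bone/serum AUC ratio of 0.63. Concentration profiles were simulated for 10,000 patients given 400 mg orally q24h at steady state, without residual error, with serum protein binding assumed at 50%.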

[2] = fAUC/MIC in osteomyelitis patient serum at 400 mg, po administered for every 24 hrs at PKPD breakpoint at 0.375 mg/liter; assay type: functional; method in brief: as §1
[3] = fAUC/MIC in osteomyelitis patient cancellous bone at 400 mg, po administered for every 24 hrs at PKPD breakpoint at 0.25 mg/liter; assay type: functional; method in brief: as §1
[4] = Drug level in osteomyelitis patient cancellous bone at 400 mg, po administered for every 24 hrs; assay type: ADME, organism-based; settings: human, in vivo
[5] = fAUC/MIC in osteomyelitis patient cancellous bone at 400 mg, po administered for every 24 hrs at PKPD breakpoint at 0.375 mg/liter; assay type: functional; method in brief: as §1
[6] = fAUC/MIC in osteomyelitis patient cortical bone at 400 mg, po administered for every 24 hrs at PKPD breakpoint at 1 mg/liter; assay type: functional; method in brief: as §1
[7] = fAUC/MIC in osteomyelitis patient cortical bone at 400 mg, po administered for every 24 hrs at PKPD breakpoint at 0.5 mg/liter; assay type: functional; method in brief: as §1
Staphylococcus aureus = assay: Antimicrobial activity against Staphylococcus aureus
[8] = fAUC/MIC in osteomyelitis patient serum at 400 mg, po administered for every 24 hrs at PKPD breakpoint at 0.19 mg/liter; assay type: functional; method in brief: as §1
[9] = fAUC/MIC in osteomyelitis patient cortical bone at 400 mg, po administered for every 24 hrs at PKPD breakpoint at 0.25 mg/liter; assay type: functional; method in brief: as §1
[10] = fAUC/MIC in osteomyelitis patient cancellous bone at 400 mg, po administered for every 24 hrs at PKPD breakpoint at 1 mg/liter; assay type: functional; method in brief: as §1
[11] = Drug level in osteomyelitis patient cortical bone at 400 mg, po administered for every 24 hrs; assay type: ADME, organism-based, Bone element; settings: human, in vivo

COc1c(N2C[C@@H]3CCCN[C@@H]3C2)c(F)cc2c(=O)c(C(=O)O)cn(C3CC3)c12 [MOXIFLOXACIN] gave a fAUC/MIC [1] of 15, a fAUC/MIC [2] of 40 and a fAUC/MIC [3] of 55. It also gave a Drug uptake [4] of 78%, a fAUC/MIC [5] of 33 and a fAUC/MIC [6] of 13. The fAUC/MIC [7] was 33, the MIC90 (Staphylococcus aureus) was 0.125 µg/mL (≈ 0.311 µM) and the fAUC/MIC [8] was 66. The fAUC/MIC [9] was 55, the fAUC/MIC [10] was 13 and the Drug uptake [11] was 80%.
